Screens from PubChem.
UPR XBP1 act: activators of adaptive XBP1 UPR arm, primary screen, cell-based, CHO-XBP1 luciferase reporter, luminescence, uHTS; IRE1-XBP1 UPR activation; percent of tunicamycin response, DMSO as zero; activation, % at 20 µM; 330,000 tested, 0.33% active; AID 463104, 2010;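 active = versus positive control, 20 µM dose yields 30% or more activation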;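 note: 100% = tunicamycin at 10 µg/mL and 0% = DMSO only wells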
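Signal: luciferase luminescence; Assay system: CHO-XBP1 luciferase reporter cells; Amount: one thousand reporter cells per well; Dosing: 20 µM single concentration, DMSO 1%; Benchmarks: high control tunicamycin 10 µg/mL final, low control DMSO vehicle only; Schedule: 6 h compound exposure at 37 °C, 5% CO2; Evaluation: percent activation relative to tunicamycin reference.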
Hep lipid drop: inhibitors of hepatocyte lipid droplet formation, primary screen, imaging, high-throughput imaging, BODIPY stain; AML12 mouse hepatocytes, oleate lipid droplets; 240,000 tested, 0.4% active; inhibition, % at 6.5 µM;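 active = lipid droplet intensity inhibited by at least 50%, with more than 500 cells counted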
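Material – AML12 mouse liver cells · Also added – oleate loading, 100 µM · Compound dosing – 6.5 µM single-point dosing · Times – overnight treatment with compound plus oleate · Measured by – fluorescence imaging, 20x objective, two fields per well · Read-out – percent inhibition of filter-corrected integrated lipid droplet intensity per well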
ANO1 block: TMEM16A chloride channel inhibitors, primary screen, cell-based, HTS; Anoctamin-1 (Mus musculus), Q8BHY3; 310,000 tested, 1.2% active; normalized B-score (activity score, 25-100; higher = stronger inhibition) at 10 µM; HEK293 TMEM16A/YFP iodide influx fluorescence, ionomycin;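 active = ratio plate-corrected score three or more library SD toward inhibition, starting fluorescence score within five deviations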;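 note: score derived from kinetic fluorescence span divided by baseline fluorescence per well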
Target sequence (Q8BHY3 whole entry, looked up): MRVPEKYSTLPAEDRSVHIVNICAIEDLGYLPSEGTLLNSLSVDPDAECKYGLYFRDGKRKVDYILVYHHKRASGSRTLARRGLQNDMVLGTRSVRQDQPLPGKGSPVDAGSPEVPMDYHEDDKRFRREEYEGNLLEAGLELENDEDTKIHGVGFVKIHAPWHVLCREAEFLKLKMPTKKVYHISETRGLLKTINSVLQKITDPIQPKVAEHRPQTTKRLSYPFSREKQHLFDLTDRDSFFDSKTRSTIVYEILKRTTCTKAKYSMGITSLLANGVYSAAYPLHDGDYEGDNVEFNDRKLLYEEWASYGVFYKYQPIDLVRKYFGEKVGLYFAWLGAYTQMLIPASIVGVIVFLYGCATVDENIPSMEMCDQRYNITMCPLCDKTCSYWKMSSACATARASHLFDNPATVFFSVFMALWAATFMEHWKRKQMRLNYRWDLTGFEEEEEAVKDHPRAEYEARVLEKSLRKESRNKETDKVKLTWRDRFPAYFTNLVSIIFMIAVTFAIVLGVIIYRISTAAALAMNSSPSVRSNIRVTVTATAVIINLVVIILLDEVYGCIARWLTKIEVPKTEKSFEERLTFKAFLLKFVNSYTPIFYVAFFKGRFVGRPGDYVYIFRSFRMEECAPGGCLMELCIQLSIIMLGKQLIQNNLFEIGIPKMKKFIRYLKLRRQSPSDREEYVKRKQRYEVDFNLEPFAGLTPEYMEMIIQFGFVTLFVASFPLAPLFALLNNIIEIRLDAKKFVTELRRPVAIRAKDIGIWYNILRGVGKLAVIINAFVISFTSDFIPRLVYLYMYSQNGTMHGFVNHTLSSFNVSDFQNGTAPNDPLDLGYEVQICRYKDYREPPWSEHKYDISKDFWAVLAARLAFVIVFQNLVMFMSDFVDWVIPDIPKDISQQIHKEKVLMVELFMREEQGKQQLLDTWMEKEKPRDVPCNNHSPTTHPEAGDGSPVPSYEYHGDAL
CHOP UPR activ: activators of apoptotic CHOP UPR arm, primary screen, cell-based, CHO-CHOP luciferase reporter, luminescence, uHTS. UPR activation; percent of tunicamycin response over DMSO baseline. activation, % at 10 µM. 330,000 tested, 0.34% active;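 active = at 10 µM dose, activation of 40% or more, normalized to positive control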;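 note: 100% = tunicamycin at 10 µg/mL and 0% = DMSO alone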
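Test system: CHO-CHOP cells, stable luciferase reporter of PERK-eIF2a-CHOP signalling | Quantity: 500 CHO-CHOP cells per well | Buffer or medium: F12 plus 10% serum | Compound dosing: 10 µM single point, 0.5% DMSO | Schedule: 6 h compound treatment, 37 °C | Signal: Luciferase luminescence | Control set: Tunicamycin high control, DMSO low control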
CHOP inh: inhibitors of CHOP promoter induction, primary screen, cell-based, unfolded protein response, luciferase reporter. inhibition, % at 10 µM. 220,000 tested, 3.8% active. CHO-K1 CHOP-promoter luciferase, tunicamycin-induced, 15-18 h;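 active = compounds that reduced the stress-induced luciferase reporter signal by more than about 70% of percent inhibition, limit read from the data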;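 note: 0% = tunicamycin plus vehicle and 100% = wells without tunicamycin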
TMEM16A act: TMEM16A chloride channel activators or potentiators, primary screen, cell-based, HTS | B-score at 10 µM | AID 623877, 2012 | HEK293 TMEM16A/YFP-H148Q/I152L, iodide quench fluorescence; active compounds read low | Anoctamin-1 (Mus musculus), Q8BHY3 | 340,000 tested, 0.3% active;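 active = fluorescence-ratio B-score plate-corrected deviation score at least 3 library SD below zero, with starting fluorescence score within 5 deviations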;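 note: channel opened by trigger with iodide after compound preincubation; score built on the fluorescence ratio of max minus min over baseline; more negative score means more quench and so TMEM16A activation or potentiation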
Starred values were filed as active, the others as inactive; i = inactive; nt = no result given. The list is not random: actives were taken first. Their share in the collection is about 4.2%.

SMILES | UPR XBP1 act | Hep lipid drop | ANO1 block | CHOP UPR activ | CHOP inh | TMEM16A act
Cc1ccc(NC(=O)c2ccc(-c3nn(C)c(=O)c4ccccc34)cc2)cc1 | -0.3 | 17.2 | i | -1.5 | 73.8* | i
Cc1cccc(NC(=O)CNC(=O)COc2cc(F)ccc2[N+](=O)[O-])c1C | -1.7 | -4.3 | i | -1.6 | 13.2 | i
COc1ccc(/C=N/NC(=O)CC(=O)NCc2cccnc2)cc1 | 2.1 | nt | i | -1.7 | -6.9 | i
Cc1cccc(NC(=O)C2SC(=Nc3c(C)cccc3C)C(C(=O)N3CCOCC3)=C2N)c1 (centres undefined) | -2.6 | 0.0 | i | 1.3 | 13.8 | i
COCCNC(=S)N(CCc1c(C)[nH]c2ccc(Cl)cc12)Cc1cccs1 | -1.5 | -0.1 | 100* | 0.4 | 29.8 | i
CCCc1nc2oc3c(OC)ncnc3c2c2c1COC(C)(C)C2 | 1.1 | 9.7 | i | 0.7 | 81.9* | i
O=[N+]([O-])c1ccc(-c2nc(NCc3ccccc3)c3ccccc3n2)cc1 | -1.6 | -1.5 | i | 2.3 | 90.3* | i
CSc1ccc(/C=N/NC(=O)CNc2cccc3ccccc23)cc1 | -0.6 | 1.3 | i | -1.2 | 93.7* | i
O=C(c1ccccc1)c1ccc2ccccc2c1 | nt | nt | nt | nt | nt | i
Cc1cccc(NC(=O)Cn2c(O)c(N=NC(N)=S)c3ccccc32)c1 | -1.6 | -30.2 | i | 2.5 | 94.2* | i
CCOc1ccc(OCC(=O)OCc2cc(=O)n3cc(Br)ccc3n2)cc1 | 1.0 | nt | nt | -0.6 | nt | -10.2*
CC(C)CN(C(=O)c1cc(Cl)nc2ccccc12)C1CCS(=O)(=O)C1 (centres undefined) | -0.6 | nt | nt | -0.8 | nt | i
C/C(CCc1oc2ccc(Cl)cc2c1-c1ccc(C)o1)=N\O | -1.5 | -1.0 | i | 2.9 | 74.8* | i
CSc1cccc(NC(=O)c2ccc(CN3CCc4ccccc4C3)cc2)c1 | -2.4 | 6.4 | 100* | 3.1 | nt | i
N#C/C(C(=O)NCc1ccccc1)=C1/N=C(NC(=O)c2ccco2)c2ccccc21 | 3.1 | -27.3 | i | -0.4 | 12.7 | i
C1=CCC(CN2CCNCC2)CC1 (centres undefined) | -1.8 | 33.1 | i | -1.7 | -16.1 | i
O=C(CSCc1ccc(Cl)cc1)N/N=C/c1c(Cl)cccc1Cl | nt | -7.1 | i | nt | 91.7* | i
Cc1ccc(C)c(N2CCN(CC3CC=CCC3)CC2)c1 (centres undefined) | -0.2 | -11.1 | i | -0.4 | 71.8* | i
CCCCn1c(SCc2nc3ccccc3s2)nc2ccccc2c1=O | 0.5 | -35.9 | i | 0.8 | 25.9 | i
COc1ccc(/C=C/C(=O)NC(=S)Nc2ccccc2C(=O)NC2CCCCC2)cc1 | 2.3 | nt | i | 0.1 | 90.0* | i
O=C(NCc1ccco1)C1CCCN1C(=O)Nc1ccc(Br)cc1 (centres undefined) | -0.4 | -2.9 | nt | 1.5 | nt | i
CN1CCN(NC(=O)/C=C/c2cccc([N+](=O)[O-])c2)CC1 | -3.7 | 0.1 | i | -2.8 | nt | i
CCc1ccc(-c2nnn(CCC(=O)OC)n2)cc1 | -2.7 | nt | i | -6.7 | 75.4* | i
COc1c(O)ccc(/C=N\NC(=O)c2ccc3c(c2)OCO3)c1[N+](=O)[O-] | 0.6 | -0.1 | i | 4.7 | nt | i
CC1(C)OC(=O)C(=CNC(=O)c2c(F)cccc2F)C(=O)O1 | -2.8 | 20.9 | i | -2.6 | 72.5* | i
SMILES | UPR XBP1 act | Hep lipid drop | ANO1 block | CHOP UPR activ | CHOP inh | TMEM16A act
CCCCC(=O)NS(=O)(=O)c1ccc(N=NN(CC)CC)cc1 | -2.3 | -0.6 | i | 0.6 | -8.0 | i
Cc1ccc(C(=O)CSC2=C(C#N)C(c3ccco3)CC(=O)N2)c(C)c1 (centres undefined) | -0.5 | nt | 25* | -2.4 | 10.0 | i
C=C(C)COc1ccc(-c2nc(N)ncc2-c2ccc(OC)c(OC)c2)c(O)c1 | 1.4 | -2.9 | i | -0.2 | nt | i
CCSc1ncc(/C=N/Nc2ccc([N+](=O)[O-])cc2)n1C | 4.2 | nt | i | 9.4 | 77.8* | i
NC(=O)CCn1ccc2ccccc21 | 0.4 | 26.6 | i | 0.0 | -9.4 | i
CCOC(=O)c1sc2nc(C(C)C)c3c(c2c1N)CC(C)(C)OC3 | 0.3 | 5.7 | i | -4.3 | 70.2* | i
CCN(c1ccc(NS(=O)(=O)c2cc(Cl)ccc2Cl)cc1)C(C)C | 0.0 | -9.5 | i | 1.5 | 93.3* | i
CC1CC(C)(C)Nc2ccc(N=O)cc21 (centres undefined) | nt | 44.0 | nt | nt | 95.7* | i
C/C(CCc1ccc2c(c1)OCO2)=N\NC(=O)c1ccccc1Br | -1.4 | 3.9 | i | -2.7 | 6.5 | i
Cc1ccc(S(=O)(=O)N2[C@@H](c3ccccc3)C(C(=O)O)=CC[C@H]2c2ccc(C(C)C)cc2)cc1 | 4.0 | nt | 100* | -0.5 | nt | i
CCc1ccc(N(CC(=O)Nc2nc3ccc(C)cc3s2)S(=O)(=O)c2c(C)noc2C)cc1 | 4.6 | nt | i | 1.1 | 82.6* | i
CCOC(=O)c1c(NC(=O)COC(=O)Cn2cnc3ccccc32)sc2c1CCC(C)C2 (centres undefined) | nt | 13.0 | i | nt | 71.9* | i
O=c1[nH][nH]c(-c2ccccc2)c1-c1ccccc1 | nt | nt | nt | nt | nt | i
CSc1nsc(/C=C/Nc2ccc(C)cc2)c1C#N | 0.7 | -19.9 | i | -0.2 | -0.7 | i
Cc1ccc(C)c(-n2nnnc2SCC(=O)c2ccc3c(c2)NC(=O)CO3)c1 | -0.9 | nt | i | -1.2 | 81.2* | i
CCOc1ccccc1OCCCC(=O)Nc1ccc(Cl)c(S(=O)(=O)N2CCOCC2)c1 | -3.1 | nt | nt | 2.7 | nt | i
CC(NC(=O)Cn1ncc(Cl)c(Cl)c1=O)C12CC3CC(CC(C3)C1)C2 (centres undefined) | nt | 2.3 | 100* | nt | 109.4* | i
O=C(O)Cc1ccc(NC(=O)CCN2C(=O)c3ccc([N+](=O)[O-])cc3C2=O)cc1 | 7.1 | -6.9 | nt | 0.5 | 12.7 | -6.3*
O=C(CSc1nnc(CNc2ccccc2)o1)N1CCCc2ccccc21 | 0.4 | nt | i | -0.2 | -2.6 | i
